Results collected from several papers.
Protocols differ between the studies behind these lines.
Target: Adenosine receptor A3 (ADORA3, Homo sapiens, UniProt P0DMS8)
Residues used in one study (P0DMS8 1-318): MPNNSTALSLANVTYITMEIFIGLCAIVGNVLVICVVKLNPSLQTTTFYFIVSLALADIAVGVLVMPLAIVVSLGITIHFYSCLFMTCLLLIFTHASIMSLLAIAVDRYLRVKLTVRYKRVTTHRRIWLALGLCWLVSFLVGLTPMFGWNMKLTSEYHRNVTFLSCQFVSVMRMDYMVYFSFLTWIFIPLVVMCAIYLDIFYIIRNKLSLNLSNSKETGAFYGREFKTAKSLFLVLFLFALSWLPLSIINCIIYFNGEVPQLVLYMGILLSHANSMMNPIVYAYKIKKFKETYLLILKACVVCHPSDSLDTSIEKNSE

observed	method	setting	Ki [µM]	SMILES
ligand displacement in cells	radioligand		0.0036	CNC(=O)[C@@]12C[C@@H]1[C@@H](n1cnc3c(NCc4cccc(Cl)c4)nc(C#Cc4cccc(C(=O)NCCOCCOCCOCCOCCOCCOCCC(=O)N5CCC(c6ccc(-c7cc(C(=O)O)cc8cc(-c9ccc(C(F)(F)F)cc9)ccc78)cc6)CC5)c4)nc31)[C@H](O)[C@@H]2O
ligand displacement in cells	BRET		0.00759	Nc1nc2ccc(Cl)cc2c2nc(-c3ccco3)nn12
ligand displacement	radioligand	cell membranes	5.46	NC1C(O)C(n2cnc3c(NCc4cccc(I)c4)ncnc32)C2CC12 (stereo not shown)
ligand displacement	radioligand	cell membranes	> 1	COCCOc1ccc(N2CCN(CCn3ncc4c3nc(N)n3nc(-c5ccco5)nc43)CC2)cc1
ligand displacement	radioligand	cell membranes	2.19	O[C@@H]1[C@H](O)[C@@H]2C[C@@H]2[C@H]1n1cnc2c(NCc3cn(C45CC6CC(CC(C6)C4)C5)nn3)nc(Cl)nc21
ligand displacement	radioligand	cell membranes	> 10	CN1CCCn2c1nc1c2c(=O)n(C)c(=O)n1C
ligand displacement	radioligand	cell membranes	0.0367	CNC(=O)[C@@]12C[C@@H]1[C@@H](n1cnc3c(NCc4cn(-c5ccc(C(=O)NCCCF)cc5)nn4)nc(Cl)nc31)[C@H](O)[C@@H]2O
ligand displacement	radioligand	cell membranes	> 10	CCCCCN1CCCn2c1nc1c2c(=O)n(C)c(=O)n1C
ligand displacement	radioligand		0.116	O=C(NCCC(c1ccccc1)c1ccccc1)[C@H]1S[C@@H](n2cnc3c(NCc4cccc(I)c4)ncnc32)[C@H](O)[C@@H]1O
ligand displacement	radioligand	cell membranes	> 10	CCCN1CCCn2c1nc1c2c(=O)n(C)c(=O)n1C
ligand displacement	radioligand		0.016	CCNC(=O)C1OC(n2cnc3c(N)nc(NN=CC4CCC=CO4)nc32)C(O)C1O (stereo not shown)
ligand displacement	radioligand		4.38	OC[C@@]12C[C@@H]1[C@@H](n1cnc3c(NC(C4CCCC4)C4CCCC4)nc(Cl)nc31)[C@H](O)[C@@H]2O
ligand displacement	radioligand	cell membranes	0.159	CC(C)=CCNc1ncnc2c1ncn2[C@@H]1O[C@H](CO)[C@@H](O)[C@H]1O
ligand displacement in cells	BRET		0.158	Nc1nc2c(cnn2CCc2ccccc2)c2nc(-c3ccco3)nn12
ligand displacement	radioligand	cell membranes	> 1	CCCCn1c(=O)c2[nH]c(C34CC5CC(CC3C5)C4)nc2n(CCCO)c1=O
ligand displacement	radioligand	cell membranes	0.0381	CNC(=O)[C@@]12C[C@@H]1[C@@H](n1cnc3c(NCc4cn(C56CC7CC(CC(C7)C5)C6)nn4)nc(Cl)nc31)[C@H](O)[C@@H]2O
